From ChEMBL document CHEMBL1133116, “Synthesis and evaluation of 17-aliphatic heterocycle-substituted steroidal inhibitors of 17alpha-hydroxylase/C17-20-lyase (P450 17)” (J Med Chem, 2000)

How the values were obtained:
[1] = molecular target: T1, Steroid 17-alpha-hydroxylase/17,20 lyase (Rattus norvegicus, UniProt P11715); experiment: Inhibition of Cytochrome P450 17 from rat testicular microsomes at 125 uM; n.i. means no inhibition
T1 sequence (P11715 whole entry): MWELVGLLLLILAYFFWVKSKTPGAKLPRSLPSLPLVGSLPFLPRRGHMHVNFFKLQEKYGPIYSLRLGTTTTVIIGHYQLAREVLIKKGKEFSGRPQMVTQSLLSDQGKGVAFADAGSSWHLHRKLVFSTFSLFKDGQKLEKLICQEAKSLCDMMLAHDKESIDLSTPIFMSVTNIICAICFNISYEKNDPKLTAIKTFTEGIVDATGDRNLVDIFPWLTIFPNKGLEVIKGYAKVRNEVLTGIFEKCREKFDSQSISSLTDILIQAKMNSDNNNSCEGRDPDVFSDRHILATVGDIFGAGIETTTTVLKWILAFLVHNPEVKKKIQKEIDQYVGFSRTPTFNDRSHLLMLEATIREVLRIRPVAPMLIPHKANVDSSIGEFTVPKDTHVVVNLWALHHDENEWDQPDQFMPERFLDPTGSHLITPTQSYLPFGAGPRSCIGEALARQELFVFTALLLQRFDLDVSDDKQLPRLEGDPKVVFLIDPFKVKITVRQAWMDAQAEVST
Method in brief: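 Rat testicular microsomes as P450 17 source, with progesterone substrate at 25 µM. […] Products were quantified by reverse-phase HPLC with UV detection. Values are means of at least two experiments.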

[2] = molecular target: T2, Steroid 17-alpha-hydroxylase/17,20 lyase (Homo sapiens, UniProt P05093); experiment: Inhibition of Cytochrome P450 17 from human testicular microsomes at 2.5 uM; n.i. means no inhibition
T2 sequence (P05093 whole entry): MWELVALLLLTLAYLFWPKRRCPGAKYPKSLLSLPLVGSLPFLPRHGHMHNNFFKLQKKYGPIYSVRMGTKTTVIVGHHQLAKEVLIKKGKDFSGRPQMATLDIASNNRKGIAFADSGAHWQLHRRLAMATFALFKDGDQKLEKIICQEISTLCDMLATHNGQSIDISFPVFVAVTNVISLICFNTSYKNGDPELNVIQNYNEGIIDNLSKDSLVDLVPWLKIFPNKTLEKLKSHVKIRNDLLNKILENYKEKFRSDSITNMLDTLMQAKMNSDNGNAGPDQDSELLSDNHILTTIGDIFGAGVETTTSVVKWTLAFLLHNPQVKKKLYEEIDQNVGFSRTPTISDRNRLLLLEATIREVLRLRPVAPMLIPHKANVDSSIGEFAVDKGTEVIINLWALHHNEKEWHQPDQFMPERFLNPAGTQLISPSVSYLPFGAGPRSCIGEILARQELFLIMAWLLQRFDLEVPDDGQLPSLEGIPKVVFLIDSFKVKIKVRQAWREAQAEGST
Method in brief: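 Human testicular microsomes as P450 17 source, with progesterone in large excess (25 µM) as substrate. Inhibitor was tested at 2.5 µM. The 16α- and 17α-hydroxyprogesterone products were quantified by reverse-phase HPLC with UV detection. No lyase products form with the human enzyme. Values are means of at least two experiments.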

For `COC1CC[C@@]2(C)C(=CC[C@H]3[C@@H]4CC[C@@H](C5CO5)[C@@]4(C)CC[C@@H]32)C1` (some centres not stated), the IC50 [1] was “Not Active” and the IC50 [2] was “Not Active”.
